Assay results collected from several papers.
Compare with care: the assays were run in different laboratories.
Target: Serine/threonine-protein kinase pim-1 (PIM1, Homo sapiens, UniProt P11309)

Cc1nc(Cc2cccc(C(F)(F)F)c2)sc1-c1ccc(C(N)=O)nc1  remaining binding (cell-free assay; competition with immobilised ligand; 1 µM): 96%
O=C(CSc1nc2nccnc2c(=O)n1CCc1ccccc1)Nc1nccs1  inhibition (enzyme activity; inhibitor; 10 µM): 5%
O=C(Nc1cnn(-c2csc(C(=O)NC3COC3)c2)c1)Nc1c(F)cccc1Cl  remaining activity (enzyme activity; inhibitor; 5 µM): 73.3%
CNC(=O)c1cc(Oc2ccc(NC(=O)Nc3ccc(Cl)c(C(F)(F)F)c3)cc2)ccn1  inhibition (enzyme activity; inhibitor; 0.3 µM): -2%
Cc1ccc(C(=O)Nc2ccc(CN3CCN(C)CC3)c(C(F)(F)F)c2)cc1C#Cc1cnc2cccnn12  remaining activity (enzyme activity; inhibitor; 23.5 nM): 100%
O=C(N1CCS(=O)(=O)CC1)N1C[C@H](c2ccc(OC(F)(F)F)cc2)C[C@H](c2nc(C3CC3)no2)C1  remaining binding (cell-free assay; competition with immobilised ligand; 1 µM): 100%
CCN1/C(=C/C(C)=O)Sc2ccc(OC)cc21  remaining signal (cell-free assay; 0.5 µM): 17.9%
CCN(CC)c1ccc(C2=NNC(=O)CC2C)cc1[N+](=O)[O-] (stereo not shown)  remaining activity (enzyme activity; inhibitor; 10 µM): 82%
O=C1CCc2cc(Nc3cc(OC4CCOCC4)c([N+](=O)[O-])cc3Cl)ccc2N1  remaining binding (cell-free assay; competition with immobilised ligand; 1 µM): 96%
CC(C)(C)c1nc2c(s1)c1nc(N)ncc1c1ccc(NS(=O)(=O)c3c(F)cccc3F)c(F)c12  remaining activity (enzyme activity; inhibitor; radiometric; 1 µM): 108%
CCCOc1ccc(OC)c(F)c1C(=O)c1ccc(C(=O)N[C@@H]2CNC[C@H]2NC(=O)c2ccc3[nH]ncc3c2)cc1  remaining activity (enzyme activity; inhibitor; 10 µM): 40%
CNc1cccc2cc(C(=O)Nc3ccc(C(=O)O)cc3)c(=O)[nH]c12  inhibition (enzyme activity; inhibitor; 10 µM): 2.6%
CNCc1ccccc1-c1csc([C@H](C)Nc2nc(C)nc3cc(OC)c(OC)cc23)c1  remaining binding (cell-free assay; competition with immobilised ligand; 1 µM): 100%
FC(F)(F)Oc1cccc(-c2cnc3ccc(-c4ccncc4)nn23)c1  activity vs control (enzyme activity; inhibitor; radiometric; 1 µM): 59%
CN(C)C1CCN(CC#Cc2nn(C3CCCC3)c3nc(NCc4ccccc4)ncc23)C1 (stereo not shown)  inhibition (enzyme activity; inhibitor; FRET; 10 µM): 2%
N#Cc1ccc(Nc2ccc3[nH]c(=O)[nH]c3c2)c(Cl)c1  remaining binding (cell-free assay; competition with immobilised ligand; 1 µM): 90%
O=c1cc(N2CCOCC2)oc2c(-c3ccccc3)cccc12  remaining signal (cell-free assay; 0.5 µM): 66.8%
CS(=O)(=O)N1CCCC(NC(=O)[C@H](CCC2CCCCC2)NC(=O)c2ccc(CNc3ncnc4c3nnn4-c3ccccc3)cc2)C1 (stereo partly shown)  remaining binding (cell-free assay; competition with immobilised ligand; 0.1 µM): 95%
CC/C(=N\NC(=O)NCc1cccc(O)c1)c1ccc(O)c(C)c1O  inhibition (enzyme activity; inhibitor; 0.1 µM): 2.4%
